From ChEMBL document CHEMBL4330181, “Cytosine-Based TET Enzyme Inhibitors” (ACS Med Chem Lett, 2019)
Activity calls are given as the source filed them. The calls are words filed in the database; no cut-off is given here.

Tests used:
[1] = biological target: Methylcytosine dioxygenase TET1 (Homo sapiens) (UniProt Q8NFU7); assay: Inhibition of recombinant human N-terminal FLAG-tagged TET1 (1418 to 2136 residues) expressed in baculovirus infected sf9 cells assessed as reduction in oxidation of methylated dsDNA at 100 uM after 2 hrs by chemiluminescence assay relative to control
In short: (§1)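 ELISA of oxidation of methylated double-stranded DNA by recombinant human TET1 or TET2, inhibitor tested at 100 μM. N = 3, mean ± SEM; two-way ANOVA.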

[2] = biological target: Methylcytosine dioxygenase TET2 (Homo sapiens) (UniProt Q6N021); assay: Inhibition of recombinant human C-terminal His/N-terminal FLAG-tagged TET2 (1129 to 2002 residues) expressed in baculovirus infected sf9 cells assessed as reduction in oxidation of methylated dsDNA at 100 uM after 2 hrs by chemiluminescence assay relative to control; in short: as §1
Mus musculus = species: Mus musculus; assay: Inhibition of TET in mouse HT22 cells assessed as reduction in global DNA 5-hmc level at 10 uM after 24 hrs by spectrophotometric method; format: cell-based
In short: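 HT-22 immortalized mouse hippocampal neurons dosed at 10 μM in 1% DMSO for 24 h, then lysed; DNA extracted and 5hmC detected with a 5hmC-specific antibody, colorimetric read-out giving percent 5hmC of all cytosine species. Vehicle control; N = 6 biological replicates per group, mean ± SEM, one-way ANOVA.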

[3] = biological target: DNA (cytosine-5)-methyltransferase 3A (Homo sapiens) (UniProt Q9Y6K1); assay: Inhibition of DNMT3A (unknown origin) at 500 uM
DNA (cytosine-5)-methyltransferase 3A (Homo sapiens), sequence (Q9Y6K1 whole entry, looked up): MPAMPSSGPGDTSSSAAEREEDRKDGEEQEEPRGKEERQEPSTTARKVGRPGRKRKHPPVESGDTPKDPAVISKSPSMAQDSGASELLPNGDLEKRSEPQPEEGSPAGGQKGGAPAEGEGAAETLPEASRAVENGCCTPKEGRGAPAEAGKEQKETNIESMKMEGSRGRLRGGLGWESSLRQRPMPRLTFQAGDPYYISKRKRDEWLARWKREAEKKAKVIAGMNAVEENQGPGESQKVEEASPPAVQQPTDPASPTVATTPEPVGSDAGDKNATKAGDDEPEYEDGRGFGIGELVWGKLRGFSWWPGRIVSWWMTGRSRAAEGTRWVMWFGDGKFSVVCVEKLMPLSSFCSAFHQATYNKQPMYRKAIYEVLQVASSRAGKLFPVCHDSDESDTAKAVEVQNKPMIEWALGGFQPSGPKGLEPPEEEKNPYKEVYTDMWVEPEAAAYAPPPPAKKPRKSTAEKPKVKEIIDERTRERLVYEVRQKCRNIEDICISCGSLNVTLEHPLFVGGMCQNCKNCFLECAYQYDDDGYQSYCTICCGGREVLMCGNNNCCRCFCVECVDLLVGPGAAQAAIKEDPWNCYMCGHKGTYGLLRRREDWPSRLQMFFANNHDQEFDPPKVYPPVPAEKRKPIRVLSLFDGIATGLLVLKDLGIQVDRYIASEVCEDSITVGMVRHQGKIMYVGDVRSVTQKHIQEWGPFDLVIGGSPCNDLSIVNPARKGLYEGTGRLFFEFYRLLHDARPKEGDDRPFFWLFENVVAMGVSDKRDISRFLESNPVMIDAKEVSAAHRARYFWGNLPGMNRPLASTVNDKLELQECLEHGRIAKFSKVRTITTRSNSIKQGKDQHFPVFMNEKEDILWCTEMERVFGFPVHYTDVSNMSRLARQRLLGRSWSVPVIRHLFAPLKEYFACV

Methylcytosine dioxygenase TET1 (Homo sapiens), sequence (Q8NFU7 whole entry, the tested form may be a part): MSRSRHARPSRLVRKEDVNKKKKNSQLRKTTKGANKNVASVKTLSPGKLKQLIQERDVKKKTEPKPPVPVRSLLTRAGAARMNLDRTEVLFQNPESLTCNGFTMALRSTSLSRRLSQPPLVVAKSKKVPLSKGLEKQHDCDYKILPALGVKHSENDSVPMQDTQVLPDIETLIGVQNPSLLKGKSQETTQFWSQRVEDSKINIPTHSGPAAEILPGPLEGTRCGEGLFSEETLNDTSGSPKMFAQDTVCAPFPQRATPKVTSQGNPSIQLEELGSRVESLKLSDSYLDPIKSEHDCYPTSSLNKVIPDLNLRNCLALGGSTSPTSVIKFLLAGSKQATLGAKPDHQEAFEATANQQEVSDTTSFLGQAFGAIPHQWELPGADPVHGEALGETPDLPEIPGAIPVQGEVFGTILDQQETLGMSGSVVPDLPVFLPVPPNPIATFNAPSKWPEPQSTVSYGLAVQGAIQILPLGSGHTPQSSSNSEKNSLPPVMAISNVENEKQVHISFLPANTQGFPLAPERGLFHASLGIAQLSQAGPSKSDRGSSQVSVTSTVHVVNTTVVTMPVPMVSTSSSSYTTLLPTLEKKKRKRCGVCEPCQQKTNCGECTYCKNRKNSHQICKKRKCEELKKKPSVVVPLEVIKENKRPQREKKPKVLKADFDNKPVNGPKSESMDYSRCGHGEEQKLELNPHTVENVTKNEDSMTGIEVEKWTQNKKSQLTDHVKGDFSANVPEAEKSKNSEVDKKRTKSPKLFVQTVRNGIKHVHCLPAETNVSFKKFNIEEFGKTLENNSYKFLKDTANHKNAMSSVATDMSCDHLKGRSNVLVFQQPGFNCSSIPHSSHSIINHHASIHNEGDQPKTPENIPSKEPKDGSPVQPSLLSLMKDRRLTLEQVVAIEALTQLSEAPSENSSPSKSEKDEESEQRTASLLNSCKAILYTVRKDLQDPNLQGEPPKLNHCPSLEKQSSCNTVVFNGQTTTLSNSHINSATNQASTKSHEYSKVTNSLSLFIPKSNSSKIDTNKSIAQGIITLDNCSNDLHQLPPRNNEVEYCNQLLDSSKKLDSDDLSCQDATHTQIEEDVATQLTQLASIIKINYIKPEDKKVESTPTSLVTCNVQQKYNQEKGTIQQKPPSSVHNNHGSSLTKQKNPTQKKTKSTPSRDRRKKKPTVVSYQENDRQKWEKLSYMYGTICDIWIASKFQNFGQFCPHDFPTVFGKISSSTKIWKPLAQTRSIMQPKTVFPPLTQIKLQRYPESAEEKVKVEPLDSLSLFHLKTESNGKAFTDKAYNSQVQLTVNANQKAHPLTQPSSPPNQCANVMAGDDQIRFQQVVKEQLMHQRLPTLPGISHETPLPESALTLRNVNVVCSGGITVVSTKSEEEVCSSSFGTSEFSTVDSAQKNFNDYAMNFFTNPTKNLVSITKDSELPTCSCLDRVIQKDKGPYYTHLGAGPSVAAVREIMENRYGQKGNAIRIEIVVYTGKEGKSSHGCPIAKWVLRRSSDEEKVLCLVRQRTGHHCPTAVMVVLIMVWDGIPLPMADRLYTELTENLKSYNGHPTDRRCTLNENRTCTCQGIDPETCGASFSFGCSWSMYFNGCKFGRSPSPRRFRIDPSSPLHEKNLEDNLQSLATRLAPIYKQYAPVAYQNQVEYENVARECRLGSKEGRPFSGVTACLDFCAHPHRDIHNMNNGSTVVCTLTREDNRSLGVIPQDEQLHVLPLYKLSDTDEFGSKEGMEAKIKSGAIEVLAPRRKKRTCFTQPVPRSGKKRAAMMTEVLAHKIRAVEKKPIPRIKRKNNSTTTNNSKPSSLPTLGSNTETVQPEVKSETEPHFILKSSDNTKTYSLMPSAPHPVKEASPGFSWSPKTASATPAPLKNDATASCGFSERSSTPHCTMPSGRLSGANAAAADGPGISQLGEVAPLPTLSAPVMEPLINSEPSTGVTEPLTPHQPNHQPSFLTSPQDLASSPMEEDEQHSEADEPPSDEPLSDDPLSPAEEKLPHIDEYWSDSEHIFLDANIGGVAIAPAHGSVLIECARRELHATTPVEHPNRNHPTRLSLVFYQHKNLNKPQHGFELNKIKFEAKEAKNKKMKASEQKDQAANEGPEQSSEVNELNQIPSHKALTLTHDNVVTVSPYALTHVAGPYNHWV

| inhibition [1] | inhibition [2] | inhibition [3] | Compound | inhibition (Mus musculus) |
| --- | --- | --- | --- | --- |
| inactive | inactive | – | Nc1nc(=O)n(-c2ccc(-c3ccccc3)cc2)cc1Cl | – |
| inactive | inactive | – | Nc1nc(=O)n(-c2ccccc2)cc1C(F)(F)F | – |
| inactive | inactive | – | Nc1nc(=O)n(-c2ccccc2-c2ccccc2)cc1Cl | – |
| 57% | 43% | – | Nc1nc(=O)n(-c2ccccc2)cc1Cl | inactive |
| Active | – | inactive | Nc1nc(=O)n(-c2cccc(-c3ccccc3)c2)cc1Cl | Active |
| inactive | inactive | – | Nc1ccn(-c2ccccc2)c(=O)n1 | – |
